Results published in ChEMBL document CHEMBL3351385, “Synthesis and preliminary mechanistic evaluation of 5-(p-tolyl)-1-(quinolin-2-yl)pyrazole-3-carboxylic acid amides with potent antiproliferative activity on human cancer cell lines” (Eur J Med Chem, 2014).
Active and inactive are the calls of the source. The calls are words filed in the database; no cut-off is given here.

Tests used:
[1] = Cytotoxicity against human HCT116 cells after 72 hrs by SRB assay; type: functional, cell-based; conditions: HCT-116, 72 h
Procedure, shortened: (§1)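 Cells kept in DMEM with 10% FCS and penicillin/streptomycin at 37°C, 5% CO2. 2000–3000 cells/well were seeded, and medium was refreshed the next day. DMSO solutions were added over 2.5–40 µM with matched DMSO-only controls for 72 h. Cells were then TCA-fixed, stained with 0.4% SRB in 1% acetic acid, solubilized in 10 mM Tris pH 8 and read at 515 nm. Data were normalized to DMSO wells and expressed as mean ±SD.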

[2] = Cytotoxicity against human HuH7 cells after 72 hrs by SRB assay; type: functional, cell-based; conditions: Huh-7, 72 h; procedure, shortened: as §1
MCF7 = assay: Cytotoxicity against human MCF7 cells after 72 hrs by SRB assay; type: functional, cell-based; conditions: MCF7, 72 h; procedure, shortened: as §1
[3] = Induction of cell cycle arrest in human Mahlavu cells assessed as accumulation at G2/M phase at cytotoxic IC50 level after 48 hrs by propidium iodide staining based FACS method; type: functional
Huh-7 [4] = assay: Induction of cell death in human HuH7 cells assessed as DNA fragmentation at cytotoxic IC50 level after 72 hrs by Hoechst 33258 staining based […]; type: functional
Procedure, shortened: (§2)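 Cells were washed in cold PBS, fixed 10 min in cold methanol and stained with Hoechst 33258 at 3 µg/mL for 5 min in the dark. Nuclear condensation and fragmentation were examined by fluorescence microscopy at 40×.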

[5] = Induction of cell cycle arrest in human Mahlavu cells assessed as accumulation at G0/G1 phase at cytotoxic IC50 level after 48 hrs by propidium iodide staining based FACS method; type: functional
[6] = Induction of cell cycle arrest in human HuH7 cells assessed as accumulation at G0/G1 phase at cytotoxic IC50 level after 48 hrs by propidium iodide staining based FACS method; type: functional, Huh-7
Procedure, shortened: (§3)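 Huh7 cells were seeded at 150,000–300,000 per 100-mm dish and left 24 h. […] Cells were stained with a propidium iodide-containing cell cycle reagent, and subG1, G0/G1, S and G2/M fractions were scored by flow cytometry.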

[7] = Induction of cell cycle arrest in human HuH7 cells assessed as accumulation at G2/M phase at cytotoxic IC50 level after 48 hrs by propidium iodide staining based FACS method; type: functional, Huh-7; procedure, shortened: as §3
Huh-7 [8] = assay: Induction of cell death in human HuH7 cells assessed as nuclear condensation at cytotoxic IC50 level after 72 hrs by Hoechst 33258 staining based […]; type: functional; procedure, shortened: as §2
Huh-7 [9] = assay: Induction of cell death in human HuH7 cells assessed as induction of intracytoplasmic vacuoles at cytotoxic IC50 level after 72 hrs by inverted light microscopy; type: functional, cell-based
Procedure, shortened: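 They were viewed under an inverted light microscope at 20× for death morphology, including intracytoplasmic vacuoles.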

[10] = Induction of cell cycle arrest in human HuH7 cells assessed as accumulation at S phase at cytotoxic IC50 level after 48 hrs by propidium iodide staining based FACS method; type: functional, Huh-7; procedure, shortened: as §3
Huh-7 [11] = assay: Induction of autophagy in human HuH7 cells assessed as increase in LC3-2 formation at cytotoxic IC50 level after 72 hrs by Western blotting method; type: functional, cell-based
[12] = Induction of cell cycle arrest in human Mahlavu cells assessed as accumulation at S phase at cytotoxic IC50 level after 48 hrs by propidium iodide staining based FACS method; type: functional

| SMILES | IC50 [1] [µM] | IC50 [2] [µM] | IC50 (MCF7) [µM] | also measured |
| --- | --- | --- | --- | --- |
| COc1ncccc1NC(=O)c1cc(-c2ccc(C)cc2)n(-c2ccc3ccccc3n2)n1 | 15.7 | 7.9 | 30.2 |  |
| Cc1ccc(-c2cc(C(=O)N3CCN(c4cccc(C(F)(F)F)n4)CC3)nn2-c2ccc3ccccc3n2)cc1 | 9.4 | 10.2 | 11.4 |  |
| Cc1ccc(-c2cc(C(=O)N3CCN(c4ncccc4C#N)CC3)nn2-c2ccc3ccccc3n2)cc1 | 39.4 | 21.5 | 79.5 |  |
| Cc1ccc(-c2cc(C(=O)Nc3ccc(Cl)nc3Cl)nn2-c2ccc3ccccc3n2)cc1 | 7.9 | 14 | 12.7 |  |
| Cc1ccc(-c2cc(C(=O)N3CCN(c4ccc(C(F)(F)F)cn4)CC3)nn2-c2ccc3ccccc3n2)cc1 | 17 | 20.9 | 44.7 |  |
| Cc1ccc(-c2cc(C(=O)Nc3ncc(Br)cc3Br)nn2-c2ccc3ccccc3n2)cc1 | 9.6 | 11.5 | 16.9 |  |
| Cc1ccc(-c2cc(C(=O)NCc3cccnc3)nn2-c2ccc3ccccc3n2)cc1 | 11.2 | 14.1 | 19 | Activity [3]: 28.5%; Activity (Huh-7 [4]): Active; Activity [5]: 56.1%; Activity [6]: 56.1%; Activity [7]: 32.3%; Activity (Huh-7 [8]): Active; Activity (Huh-7 [9]): Active; Activity [10]: 10.5%; Activity (Huh-7 [11]): Active; Activity [12]: 14% |
| Cc1ccc(-c2cc(C(=O)Nc3ccncc3)nn2-c2ccc3ccccc3n2)cc1 | 8.1 | 8 | 15.4 |  |
| Cc1ccc(-c2cc(C(=O)N3CCN(c4ccncc4)CC3)nn2-c2ccc3ccccc3n2)cc1 | 7.1 | 7.8 | 4.7 | Activity [3]: 24.4%; Activity (Huh-7 [4]): Active; Activity [5]: 52.9%; Activity [6]: 57.2%; Activity [7]: 33%; Activity (Huh-7 [8]): Active; Activity (Huh-7 [9]): Active; Activity [10]: 7.2%; Activity (Huh-7 [11]): Active; Activity [12]: 17% |
| Cc1ccc(-c2cc(C(=O)N3CCN(c4ncccc4C(F)(F)F)CC3)nn2-c2ccc3ccccc3n2)cc1 | 9.7 | 12.7 | 5.8 |  |
| Cc1ccc(-c2cc(C(=O)N3CCN(c4ncc(C(F)(F)F)cc4Cl)CC3)nn2-c2ccc3ccccc3n2)cc1 | 13.3 | 8 | 48 |  |
| CC[C@@]1(O)C(=O)OCc2c1cc1n(c2=O)Cc2cc3ccccc3nc2-1 [CAMPTOTHECIN] | 0.00015 | 0.004 | 0.0006 |  |
| Cc1ccc(-c2cc(C(=O)N3CCN(c4ccccn4)CC3)nn2-c2ccc3ccccc3n2)cc1 | 5.1 | 4.8 | 12 |  |
| Cc1ccc(-c2cc(C(=O)Nc3ccncc3Br)nn2-c2ccc3ccccc3n2)cc1 | 15.5 | 13.1 | 11 |  |
| Cc1ccc(-c2cc(C(=O)N3CCN(c4c(Cl)cncc4Cl)CC3)nn2-c2ccc3ccccc3n2)cc1 | 4.8 | 4.6 | 9.7 |  |
